Experimental findings from ChEMBL document CHEMBL2021789, “Molecular docking and enzymatic evaluation to identify selective inhibitors of aspartate semialdehyde dehydrogenase” (Bioorg Med Chem, 2012) are described below.

Structures are written as SMILES. Where only a bound is given, the exact number is not on record here.

Assay [1] in a line: Competitive inhibition of Streptococcus pneumoniae ASADH using aspartyl semialdehyde as substrate using Dixon plot analysis. The method in brief: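 Recombinant S. pneumoniae enzyme, reverse reaction read as NADPH rise at 340 nm, room temperature. Buffer: 120 mM CHES pH 8.6, 200 mM KCl, 20% DMSO for DMSO-soluble inhibitors. Substrates: 1 mM ASA, 1.5 mM NADP, 20 mM phosphate. Enzyme added last; inhibitor serially diluted. Initial velocities fitted to Dixon equation assuming competition with ASA.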

Assay [2] is described as follows: Competitive inhibition of Vibrio cholerae ASADH using aspartyl semialdehyde as substrate by Dixon plot analysis. The method in brief:
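Recombinant V. cholerae ASADH, reverse reaction, room temperature, in 120 mM CHES pH 8.6, 200 mM KCl and 20% DMSO. Final levels: ASA 1 mM, NADP 1.5 mM, phosphate 20 mM. Enzyme added to start; inhibitor serially diluted across wells. NADPH rise read at 340 nm; initial velocities fitted to Dixon equation assuming ASA-competitive inhibition to give Ki.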

Assay [3] is described as follows: Competitive inhibition of Vibrio cholerae ASADH using different concentration of aspartyl semialdehyde as substrate by spectrophotometry. In short, it runs like this:
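Recombinant V. cholerae ASADH, reverse reaction at room temperature in 120 mM CHES pH 8.6, 200 mM KCl, 20% DMSO, with NADP and phosphate. ASA varied at several fixed inhibitor concentrations. NADPH formation read at 340 nm; initial-rate data fitted to standard inhibition-type models.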

For the compound `CCn1c(=O)n(CC)c2cc([N+](=O)[O-])ccc21`, the Ki (in general, a measure of affinity in units of concentration, obtained from inhibition or displacement) in assay [1] is above 4000 µM. For the compound `O=c1[nH]c2ccc([N+](=O)[O-])cc2[nH]1`, the Ki in assay [1] is 400 µM; in assay [2] it was 1100 µM.

`Cn1c(=O)n(C)c2cc([N+](=O)[O-])ccc21`: the inhibition constant (Ki) in assay [1] is 86 µM; in assay [2], above 130 µM; in assay [3], 24 µM. In assay [1], `COC(=O)c1cc(C(=O)Nc2ccc([N+](=O)[O-])cc2)cc(C(=O)OC)c1` yielded a Ki above 20000 µM.

Take `CN1C(=O)c2ccc([N+](=O)[O-])cc2C1=O`: the Ki in assay [1] was 890 µM; in assay [2], 1100 µM.

Turning to `O=C1NC(=O)c2cc([N+](=O)[O-])ccc21`, the Ki in assay [1] amounted to 3300 µM; in assay [2], 2600 µM. For the compound `O=C(O)c1ccc(C(=O)O)nc1` [PYRIDINE-2,5-DICARBOXYLIC ACID], the Ki is 690 µM in assay [1] and 1200 µM in assay [2].

As for `O=C(O)c1cc(C(=O)O)cc(C(=O)Nc2ccc([N+](=O)[O-])cc2)c1`, the Ki amounted to 110 µM in assay [1] and 180 µM in assay [2].

With `CCN1C(=O)c2ccc([N+](=O)[O-])cc2C1=O`, in assay [1], the Ki was above 4000 µM.

In the case of `O=C1NC(=O)c2cc([N+](=O)[O-])c(Cl)cc21`, the figures for the Ki in assay [1], in assay [2] and in assay [3] were 150 µM, 180 µM and 197 µM, respectively.

With `COC(=O)c1ccc(C(=O)OC)nc1`, the Ki in assay [1] is above 20000 µM.

In assay [1], `COC(=O)c1ccc([N+](=O)[O-])cn1` had a Ki above 20000 µM. `O=C(O)c1ccc([N+](=O)[O-])cn1`: the Ki came out at 1200 µM in assay [1] and 2100 µM in assay [2].
